The target in experiment [1] is T1, 15-LOX-1 (Homo sapiens, UniProt P16050).
T1 sequence (P16050 1-662): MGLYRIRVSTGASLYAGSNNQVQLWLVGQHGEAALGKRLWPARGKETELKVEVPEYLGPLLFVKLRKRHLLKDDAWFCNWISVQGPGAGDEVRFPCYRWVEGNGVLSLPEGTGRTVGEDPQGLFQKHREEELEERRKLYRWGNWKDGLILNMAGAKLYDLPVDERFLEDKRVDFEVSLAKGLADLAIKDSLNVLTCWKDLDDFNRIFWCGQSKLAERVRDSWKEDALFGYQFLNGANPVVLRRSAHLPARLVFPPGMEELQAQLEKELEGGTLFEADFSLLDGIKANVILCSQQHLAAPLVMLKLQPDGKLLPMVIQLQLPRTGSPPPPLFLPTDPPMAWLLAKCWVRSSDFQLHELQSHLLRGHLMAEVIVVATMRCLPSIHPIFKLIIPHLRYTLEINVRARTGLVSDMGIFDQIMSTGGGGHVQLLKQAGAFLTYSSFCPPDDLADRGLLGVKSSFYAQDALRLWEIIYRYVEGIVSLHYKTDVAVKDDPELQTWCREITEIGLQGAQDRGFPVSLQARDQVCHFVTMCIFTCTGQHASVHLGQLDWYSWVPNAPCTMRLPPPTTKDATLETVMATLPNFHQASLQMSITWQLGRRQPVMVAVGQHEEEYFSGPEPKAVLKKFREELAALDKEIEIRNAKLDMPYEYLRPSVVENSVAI
As to the kind of experiment: 15-LOX-1 enzyme inhibition, UV absorbance. Format: biochemical.

Experiment [2] addresses T2, human 15-lipoxygenase-1 (15-LOX-1) (Homo sapiens, UniProt P16050).
T2 sequence (P16050 1-662): T1 sequence (P16050 1-662)
As to the kind of experiment: Michaelis-Menten enzyme kinetics analysis of 15-LOX-1 inhibition. Format: biochemical. Particulars: Lineweaver-Burk: Km increases, Vmax constant.

In experiment [3] the test system is HT-22 cells. As to the kind of experiment: Glutamate-induced cell death, xCELLigence impedance and MTT. Format: cell-based.
The test system of experiment [4] is HT-22 cells. As to the kind of experiment: Glutamate-induced lipid peroxidation, BODIPY staining, FACS. Format: cell-based. The settings on record: 1 μM, 16 h after initiation of glutamate challenge. A digest of the protocol: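 HT-22 cells were seeded at 5x10^4 per well, left overnight, then exposed to 4 mM glutamate with or without test compound (10 µM) or 1 µM reference inhibitor for 6–7 h or 14–16 h. Staining used BODIPY 581/591 C11 (2 µM final, 1 h, 37°C). The red-to-green fluorescence shift was read by FACS at 488 nm excitation. At least three independent experiments, triplicates.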

In experiment [5] the test system is 15-LOX-1. The settings on record: mouse, transient cerebral ischemia; cited from earlier work.

Turning to `CCCCNC(=O)c1cc(-c2ccc(Cl)cc2)sc1N` [Compound 3l, 2-amino-N-butyl-5-(4-chlorophenyl)thiophene-3-carboxamide], in experiment [1], the “inhibitory potency in words” value was “inactive”. Still for that read-out and setting: in the case of `CCCCNC(=O)c1cc(-c2ccc(Br)cc2)sc1N` [Compound 3m, 2-amino-5-(4-bromophenyl)-N-butylthiophene-3-carboxamide] it was “inactive”; in that of `CCCCNC(=O)c1cc(Cc2ccccc2)sc1N` [Compound 3n, 2-amino-5-benzyl-N-butylthiophene-3-carboxamide], “inactive”. `CCCCNC(=O)c1cc(-c2ccccc2)sc1N` [Compound A9, 2-amino-N-butyl-5-phenylthiophene-3-carboxamide]: in experiment [2], the “mechanism of 15-LOX-1 inhibition” value was “competitive inhibition”. Moreover, in experiment [3] (post-treatment 5 and 10 μM, added 2-8 h after glutamate), the “time of addition after glutamate challenge at which cells were still protected” value is listed as “up to 8 h”. As for `c1ccc2c(c1)SCc1c-2[nH]c2ccccc12` [PD-146176], in experiment [4], the “effect on boost of lipid peroxides” value is on record as “significantly attenuated”. Besides, in experiment [3] (1 μM), the “protection against glutamate toxicity compared with ThioLox” value is on record as “Comparable results”. The “effect on infarct size” value in experiment [5] is “significantly reduced the infarct size”.
